For data set [1], the system named is Pseudomonas aeruginosa. In words: Antimicrobial activity against Pseudomonas aeruginosa ATCC 27853 infected in Swiss neutropenic mouse assessed as reduction in lung bacterial load at […], ip BID administered 24 hrs post infection. Type of data set: functional. The settings on record: route intraperitoneal.
Data set [2] has as its system Mus musculus. In words: Cmax in mouse at 60 mg/kg, ip administered as single dose. The arrangement: dose 60 mg/kg, route intraperitoneal. Particulars: in vivo. Type of data set: ADME, organism-based.
For data set [3], the system named is Pseudomonas aeruginosa. Briefly: Antimicrobial activity against Pseudomonas aeruginosa NH57388A infected in Swiss neutropenic mouse assessed as lung bacterial load at 60 mg/kg, ip BID administered 24 hrs post infection (reference value: 8.89 logCFU). Type of data set: functional. Particulars: route intraperitoneal.
Data set [4] has as its system Pseudomonas aeruginosa. In words: Antimicrobial activity against Pseudomonas aeruginosa ATCC 27853 infected in Swiss neutropenic mouse assessed as reduction in lung bacterial load at 32 mg/kg, ip BID administered 24 hrs post infection. In kind it is functional. Particulars: route intraperitoneal. The essentials:
(§1)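 Female Swiss mice (5–6 wk) made neutropenic with cyclophosphamide 150 mg/kg i.p. on days 1 and 3. On day 4, intratracheal instillation of 0.05 ml strain ATCC 27853 suspension at ca. 1–6 × 10⁵ CFU/ml. From 24 h postinfection, two i.p. doses over 24 h, n = 8. Lungs taken 12–16 h after the last dose, homogenized in saline and plated; mean log CFU/lung compared with an untreated baseline group.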

Data set [5] has as its system Pseudomonas aeruginosa. In words: Antimicrobial activity against Pseudomonas aeruginosa ATCC 27853 infected in Swiss neutropenic mouse assessed as reduction in lung bacterial load at 63 mg/kg, ip BID administered 24 hrs post infection. The settings on record: route intraperitoneal. Type of data set: functional. The essentials:
as §1

Data set [6] concerns Pseudomonas aeruginosa. Briefly: Antimicrobial activity against Pseudomonas aeruginosa NH57388A infected in Swiss neutropenic mouse assessed as lung bacterial load at 15 mg/kg, ip BID administered 24 hrs post infection (reference value: 8.89 logCFU). The settings on record: route intraperitoneal. In kind it is functional.
The test system of data set [7] is Pseudomonas aeruginosa. Briefly: Antimicrobial activity against Pseudomonas aeruginosa NH57388A infected in Swiss neutropenic mouse assessed as lung bacterial load at 30 mg/kg, ip BID administered 24 hrs post infection (reference value: 8.89 logCFU). In kind it is functional. Particulars: route intraperitoneal.
Data set [8] deals with Mus musculus. Briefly: Cmax in mouse at 60 mg/kg, administered as single dose through aerosol. In kind it is ADME, organism-based. Set-up: dose 60 mg/kg. The settings on record: in vivo, inhaled_or_intranasal.
Data set [9] deals with Pseudomonas aeruginosa. Briefly: Antimicrobial activity against Pseudomonas aeruginosa isolate NH57388A by broth microdilution method. In kind it is functional. In outline: (§2)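 Broth microdilution per CLSI. Inoculum 5 × 10⁵ CFU/ml, twofold dilutions of antibiotic in medium, 24 h at 35°C. Growth read at 600 nm and by eye with a reading mirror. MIC is the lowest concentration with no visible growth.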

Data set [10] relates to Pseudomonas aeruginosa. In words: Antimicrobial activity against Pseudomonas aeruginosa ATCC 27853 by broth microdilution method. Type of data set: functional. In outline: as §2
For data set [11], the species on record is Mus musculus. In words: Toxicity in Pseudomonas aeruginosa ATCC 27853 infected Swiss mouse. In kind it is functional.
For data set [12], the system named is Pseudomonas aeruginosa. Briefly: Antimicrobial activity against Pseudomonas aeruginosa ATCC 27853 infected in Swiss neutropenic mouse assessed as mouse survival rate at 400 mg/kg BID administered 24 hrs post infection through aerosol. In kind it is functional. The essentials: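 Female Swiss mice were made neutropenic (cyclophosphamide 150 mg/kg i.p., days 1 and 3) and infected intratracheally on day 4 with ATCC 27853, 0.05 ml at ca. 1–6 × 10⁵ CFU/ml. Aerosol via microsprayer to the bifurcation (50 µl) under isoflurane, twice daily for 48 h from 24 h postinfection. Survival observed to 9 days postinfection, n = 10.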

For data set [13], the system named is Pseudomonas aeruginosa. In words: Antimicrobial activity against Pseudomonas aeruginosa ATCC 27853 infected in Swiss neutropenic mouse assessed as mouse survival rate at 60 mg/kg BID administered 24 hrs post infection through aerosol.
Data set [14] deals with Pseudomonas aeruginosa. Briefly: Bactericidal activity against Pseudomonas aeruginosa NH57388A infected in Swiss neutropenic mouse assessed as reduction in lung bacterial load at 60 mg/kg BID administered 24 hrs post infection through aerosol. Type of data set: functional. In outline: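 In the chronic alginate-embedded NH57388A lung infection (cyclophosphamide 150 mg/kg i.p. once, 4 days before; about 10⁸ CFU/ml inoculum), mice got aerosol doses by microsprayer (50 µl, isoflurane) twice daily for 3 days from 24 h postinfection. Lungs homogenized and plated 12–16 h after the final dose; log CFU/lung.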

In brackets after ≈: the same amount, converted by molar mass.

With `C[C@H]1COc2c(N3CCN(C)CC3)c(F)cc3c(=O)c(C(=O)O)cn1c23.C[C@H]1COc2c(N3CCN(C)CC3)c(F)cc3c(=O)c(C(=O)O)cn1c23.O` [LEVOFLOXACIN], the log10cfu in the data set with Pseudomonas aeruginosa [1] stood at 3.5; with Pseudomonas aeruginosa [3] it was 4.93; in the data set on Pseudomonas aeruginosa [4], 0.65; in the data set on Pseudomonas aeruginosa [5], 2.7; in the data set on Pseudomonas aeruginosa [6] it was 7.83; with Pseudomonas aeruginosa [7] it was 5.73. Further, the Cmax in the data set with Mus musculus [2] was determined as 18.6 mg/kg; with Mus musculus [8] it was 550 mg/kg.
As to `C[C@H]1[C@H](NC(=O)/C(=N\OC(C)(C)C(=O)O)c2csc(N)n2)C(=O)N1S(=O)(=O)O` [AZTREONAM], the MIC against Pseudomonas aeruginosa [9] and against Pseudomonas aeruginosa [10] was 4 mg/L (≈ 9.19 µM) each time. The MTD in the data set listed under Mus musculus [11] came to 400 mg/kg. Also, in the data set on Pseudomonas aeruginosa [12], the Activity came to 20%.
As to `NC[C@H]1O[C@H](O[C@H]2[C@H](O)[C@@H](O[C@H]3O[C@H](CO)[C@@H](O)[C@H](N)[C@H]3O)[C@H](N)C[C@@H]2N)[C@H](N)C[C@@H]1O` [TOBRAMYCIN], the Activity in the data set with Pseudomonas aeruginosa [13] worked out at 60%. Further, the results for the minimum inhibitory concentration (MIC) in the data set on Pseudomonas aeruginosa [9] and with Pseudomonas aeruginosa [10] were 0.5 mg/L (≈ 1.07 µM) and 0.25 mg/L (≈ 0.535 µM), respectively. The MTD in the data set filed under Mus musculus [11] stood at 60 mg/kg. Also, the log10cfu with Pseudomonas aeruginosa [14] is listed as 2.9.

Source of the values: ChEMBL document CHEMBL1649568, “Efficacy of aerosol MP-376, a levofloxacin inhalation solution, in models of mouse lung infection due to Pseudomonas aeruginosa” (Antimicrob Agents Chemother, 2009).
